Experimental data reported in ChEMBL document CHEMBL5058577, “EUbOPEN Chemogenomics Library 2 (Multiplex)” (2022).

Test system: U2OS
Experiment: Multiplex assay against U2OS
Assay type: toxicity, cell-based
Conditions: human
Method in brief: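 Cells stained live at seeding with Hoechst33342, BioTracker Green Microtubule Cytoskeleton Dye, MitoTracker Red and Annexin V Alexa Fluor 680 were imaged on a CQ1 microscope at 37°C and 5% CO2 after compound addition. Their classification by CellPathfinder machine-learning gating ran from Hoechst high-intensity objects versus normal cells, to healthy, pyknosed or fragmented nuclei among normal cells, to mitotic or apoptotic among pyknosed cells. Tubulin, mitochondrial-mass and membrane-permeability phenotypes are per cents of healthy-nucleus cells.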

[1] = 12 h, 1 µM, compound concentration 1 uM, replicate 1
[2] = 12 h, 1 µM, compound concentration 1 uM, replicate 2
[3] = 12 h, 10 µM, compound concentration 10 uM, replicate 1
[4] = 12 h, 10 µM, compound concentration 10 uM, replicate 2
[5] = 24 h, 1 µM, compound concentration 1 uM, replicate 1
[6] = 24 h, 1 µM, compound concentration 1 uM, replicate 2
[7] = 24 h, 10 µM, compound concentration 10 uM, replicate 1
[8] = 24 h, 10 µM, compound concentration 10 uM, replicate 2
[9] = 48 h, 1 µM, compound concentration 1 uM, replicate 1
[10] = 48 h, 1 µM, compound concentration 1 uM, replicate 2
[11] = 48 h, 10 µM, compound concentration 10 uM, replicate 1
[12] = 48 h, 10 µM, compound concentration 10 uM, replicate 2

COc1cc(C(=O)N2CC[C@@H](O)[C@@H](N)C2)cc2nc(-c3cc4ccccc4n3CC3CC3)n(C)c12.Cl
Population Apoptotic (%) [1]: 50% | Population Fragmented Nuclei (%) [1]: 32% | Population Healthy Nuclei (%) [1]: 53% | Population Hoechst High Intensity Objects (%) [1]: 4% | Population Membrane Permeable-Phenotype (%) [1]: 38% | Population Mitochondria Different-Phenotype (%) [1]: 16% | Population Mitotic Cells (%) [1]: 50% | Population Normal (%) [1]: 95% | Population Pyknosed Nuclei (%) [1]: 14% | Population Tubulin-Different-Phenotype (%) [1]: 29% | Total Cell Count [1]: 223 | Population Apoptotic (%) [2]: 75% | Population Fragmented Nuclei (%) [2]: 15% | Population Healthy Nuclei (%) [2]: 75% | Population Hoechst High Intensity Objects (%) [2]: 1% | Population Membrane Permeable-Phenotype (%) [2]: 20% | Population Mitochondria Different-Phenotype (%) [2]: 18% | Population Mitotic Cells (%) [2]: 25% | Population Normal (%) [2]: 98% | Population Pyknosed Nuclei (%) [2]: 8% | Population Tubulin-Different-Phenotype (%) [2]: 15% | Total Cell Count [2]: 92 | Population Apoptotic (%) [3]: 68% | Population Fragmented Nuclei (%) [3]: 23% | Population Healthy Nuclei (%) [3]: 38% | Population Hoechst High Intensity Objects (%) [3]: 6% | Population Membrane Permeable-Phenotype (%) [3]: 75% | Population Mitochondria Different-Phenotype (%) [3]: 88% | Population Mitotic Cells (%) [3]: 31% | Population Normal (%) [3]: 93% | Population Pyknosed Nuclei (%) [3]: 37% | Population Tubulin-Different-Phenotype (%) [3]: 96% | Total Cell Count [3]: 208 | Population Apoptotic (%) [4]: 56% | Population Fragmented Nuclei (%) [4]: 16% | Population Healthy Nuclei (%) [4]: 61% | Population Hoechst High Intensity Objects (%) [4]: 5% | Population Membrane Permeable-Phenotype (%) [4]: 79% | Population Mitochondria Different-Phenotype (%) [4]: 91% | Population Mitotic Cells (%) [4]: 44% | Population Normal (%) [4]: 94% | Population Pyknosed Nuclei (%) [4]: 22% | Population Tubulin-Different-Phenotype (%) [4]: 94% | Total Cell Count [4]: 120 | Population Apoptotic (%) [5]: 78% | Population Fragmented Nuclei (%) [5]: 28% | Population Healthy Nuclei (%) [5]: 54% | Population Hoechst High Intensity Objects (%) [5]: 3% | Population Membrane Permeable-Phenotype (%) [5]: 19% | Population Mitochondria Different-Phenotype (%) [5]: 14% | Population Mitotic Cells (%) [5]: 21% | Population Normal (%) [5]: 96% | Population Pyknosed Nuclei (%) [5]: 17% | Population Tubulin-Different-Phenotype (%) [5]: 12% | Total Cell Count [5]: 243 | Population Apoptotic (%) [6]: 75% | Population Fragmented Nuclei (%) [6]: 18% | Population Healthy Nuclei (%) [6]: 69% | Population Hoechst High Intensity Objects (%) [6]: 2% | Population Membrane Permeable-Phenotype (%) [6]: 17% | Population Mitochondria Different-Phenotype (%) [6]: 18% | Population Mitotic Cells (%) [6]: 25% | Population Normal (%) [6]: 97% | Population Pyknosed Nuclei (%) [6]: 11% | Population Tubulin-Different-Phenotype (%) [6]: 17% | Total Cell Count [6]: 109 | Population Apoptotic (%) [7]: 84% | Population Fragmented Nuclei (%) [7]: 25% | Population Healthy Nuclei (%) [7]: 35% | Population Hoechst High Intensity Objects (%) [7]: 4% | Population Membrane Permeable-Phenotype (%) [7]: 57% | Population Mitochondria Different-Phenotype (%) [7]: 88% | Population Mitotic Cells (%) [7]: 15% | Population Normal (%) [7]: 95% | Population Pyknosed Nuclei (%) [7]: 38% | Population Tubulin-Different-Phenotype (%) [7]: 78% | Total Cell Count [7]: 222 | Population Apoptotic (%) [8]: 71% | Population Fragmented Nuclei (%) [8]: 26% | Population Healthy Nuclei (%) [8]: 48% | Population Membrane Permeable-Phenotype (%) [8]: 50% | Population Mitochondria Different-Phenotype (%) [8]: 85% | Population Mitotic Cells (%) [8]: 28% | Population Pyknosed Nuclei (%) [8]: 25% | Population Tubulin-Different-Phenotype (%) [8]: 90% | Total Cell Count [8]: 133 | Population Apoptotic (%) [9]: 82% | Population Fragmented Nuclei (%) [9]: 23% | Population Healthy Nuclei (%) [9]: 61% | Population Hoechst High Intensity Objects (%) [9]: 2% | Population Membrane Permeable-Phenotype (%) [9]: 9% | Population Mitochondria Different-Phenotype (%) [9]: 5% | Population Mitotic Cells (%) [9]: 17% | Population Normal (%) [9]: 97% | Population Pyknosed Nuclei (%) [9]: 15% | Population Tubulin-Different-Phenotype (%) [9]: 5% | Total Cell Count [9]: 304 | Population Apoptotic (%) [10]: 76% | Population Membrane Permeable-Phenotype (%) [10]: 17% | Population Mitochondria Different-Phenotype (%) [10]: 11% | Population Mitotic Cells (%) [10]: 23% | Population Pyknosed Nuclei (%) [10]: 14% | Population Tubulin-Different-Phenotype (%) [10]: 12% | Total Cell Count [10]: 149 | Population Apoptotic (%) [11]: 88% | Population Fragmented Nuclei (%) [11]: 29% | Population Healthy Nuclei (%) [11]: 35% | Population Hoechst High Intensity Objects (%) [11]: 12% | Population Membrane Permeable-Phenotype (%) [11]: 47% | Population Mitochondria Different-Phenotype (%) [11]: 65% | Population Mitotic Cells (%) [11]: 11% | Population Normal (%) [11]: 87% | Population Pyknosed Nuclei (%) [11]: 35% | Population Tubulin-Different-Phenotype (%) [11]: 62% | Total Cell Count [11]: 232 | Population Apoptotic (%) [12]: 92% | Population Fragmented Nuclei (%) [12]: 30% | Population Hoechst High Intensity Objects (%) [12]: 6% | Population Mitochondria Different-Phenotype (%) [12]: 84% | Population Mitotic Cells (%) [12]: 7% | Population Normal (%) [12]: 93% | Population Pyknosed Nuclei (%) [12]: 34% | Population Tubulin-Different-Phenotype (%) [12]: 75% | Total Cell Count [12]: 131
